Test results from ChEMBL document CHEMBL3872267, “Design and synthesis of phosphoryl-substituted diphenylpyrimidines (Pho-DPPYs) as potent Bruton's tyrosine kinase (BTK) inhibitors: Targeted treatment of B lymphoblastic leukemia cell lines” (Bioorg Med Chem, 2017).

Key:
[1] = molecular target: Tyrosine-protein kinase BTK (Homo sapiens, UniProt Q06187); experiment: Inhibition of human recombinant full-length N-terminal His-tagged BTK expressed in baculovirus infected Sf9 insect cells measured after 60 mins by ADP-Glo kinase assay
Chain of Tyrosine-protein kinase BTK (Q06187 whole entry): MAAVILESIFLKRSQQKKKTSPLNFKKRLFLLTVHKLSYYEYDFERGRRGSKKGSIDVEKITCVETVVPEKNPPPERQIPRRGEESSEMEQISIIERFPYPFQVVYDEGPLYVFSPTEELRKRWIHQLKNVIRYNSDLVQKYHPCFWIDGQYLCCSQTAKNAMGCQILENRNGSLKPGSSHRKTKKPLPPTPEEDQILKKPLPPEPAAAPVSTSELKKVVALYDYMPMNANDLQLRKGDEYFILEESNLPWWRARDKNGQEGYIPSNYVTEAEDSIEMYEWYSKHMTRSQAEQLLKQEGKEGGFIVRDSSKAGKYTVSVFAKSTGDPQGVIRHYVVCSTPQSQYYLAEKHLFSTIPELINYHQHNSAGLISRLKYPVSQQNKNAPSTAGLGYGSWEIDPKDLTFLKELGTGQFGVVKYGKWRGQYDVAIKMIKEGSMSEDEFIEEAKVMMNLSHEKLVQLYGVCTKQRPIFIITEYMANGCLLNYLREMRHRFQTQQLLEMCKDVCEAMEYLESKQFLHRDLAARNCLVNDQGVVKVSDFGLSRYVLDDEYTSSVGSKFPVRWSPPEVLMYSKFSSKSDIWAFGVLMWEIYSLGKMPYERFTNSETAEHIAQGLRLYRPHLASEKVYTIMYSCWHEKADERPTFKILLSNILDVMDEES

[2] = Antiproliferative activity against human Ramos cells measured after 48 hrs by CCK-8 assay; type: functional, cell-based
Procedure, shortened: (§1)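 Cells seeded at 2000–3000 cells/well and kept one day at 37 °C, 5% CO₂ in RPMI1640 with 10% FBS. Viability was read by CCK-8 absorbance at 450 nm, and seeding was adjusted to give 0.5–1.2 absorbance. IC50 was derived by curve fitting.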

[3] = Antiproliferative activity against human Raji cells measured after 48 hrs by CCK-8 assay; type: functional, cell-based; procedure, shortened: as §1
[4] = Cell cycle arrest in human Ramos cells assessed as accumulation at G0/G1 phase at 10 uM measured after 48 hrs by propidium iodide based flow cytometry (reference value: 39.95 %); type: functional
Procedure, shortened: (§2)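 Ramos cells at about 2 × 10⁵ cells/well were treated for 48 h, then fixed overnight in 70% ethanol at 4 °C. After a PBS wash they were stained with propidium iodide for 10 min under subdued light. Cell-cycle phase distribution was determined by flow cytometry.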

[5] = Cell cycle arrest in human Ramos cells assessed as accumulation at S phase at 10 uM measured after 48 hrs by propidium iodide based flow cytometry (reference value: 55.07 %); type: functional; procedure, shortened: as §2
[6] = Cell cycle arrest in human Ramos cells assessed as accumulation at G2/M phase at 10 uM measured after 48 hrs by propidium iodide based flow cytometry (reference value: 4.98 %); type: functional; procedure, shortened: as §2
[7] = system: Ramos; experiment: Induction of apoptosis in human Ramos cells assessed as viable cells at 10 uM measured after 48 hrs by Annexin V-FITC/propidium iodide based flow cytometry relative to control; type: functional
Procedure, shortened: (§3)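 Ramos cells at 1–5 × 10⁵ cells/well were treated for 48 h in medium with 5% FBS, with a DMSO solvent control. They were […], stained with Annexin V-FITC/propidium iodide, and analysed by flow cytometry.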

[8] = system: Ramos; experiment: Induction of apoptosis in human Ramos cells assessed as early apoptotic cells at 10 uM measured after 48 hrs by Annexin V-FITC/propidium iodide based flow cytometry relative to control; type: functional; procedure, shortened: as §3
[9] = system: Ramos; experiment: Induction of apoptosis in human Ramos cells assessed as necrotic cells at 10 uM measured after 48 hrs by Annexin V-FITC/propidium iodide based flow cytometry (reference value: 0.2 %); type: functional; procedure, shortened: as §3
[10] = system: Ramos; experiment: Induction of apoptosis in human Ramos cells assessed as late apoptotic cells at 10 uM measured after 48 hrs by Annexin V-FITC/propidium iodide based flow cytometry relative to control; type: functional; procedure, shortened: as §3
[11] = system: Ramos; experiment: Induction of apoptosis in human Ramos cells assessed as viable cells at 1 uM measured after 48 hrs by Annexin V-FITC/propidium iodide based flow cytometry relative to control; type: functional; settings: read-out: Activity; procedure, shortened: as §3
[12] = system: Ramos; experiment: Induction of apoptosis in human Ramos cells assessed as late apoptotic cells at 1 uM measured after 48 hrs by Annexin V-FITC/propidium iodide based flow cytometry relative to control; type: functional; procedure, shortened: as §3
[13] = Cell cycle arrest in human Ramos cells assessed as accumulation at G0/G1 phase at 1 uM measured after 48 hrs by propidium iodide based flow cytometry (reference value: 39.95 %); type: functional; procedure, shortened: as §2
[14] = Cell cycle arrest in human Ramos cells assessed as accumulation at S phase at 1 uM measured after 48 hrs by propidium iodide based flow cytometry (reference value: 55.07 %); type: functional; procedure, shortened: as §2
[15] = Cell cycle arrest in human Ramos cells assessed as accumulation at G2/M phase at 1 uM measured after 48 hrs by propidium iodide based flow cytometry (reference value: 4.98 %); type: functional; procedure, shortened: as §2
[16] = Cell cycle arrest in human Ramos cells assessed as accumulation at G0/G1 phase at 5 uM measured after 48 hrs by propidium iodide based flow cytometry (reference value: 39.95 %); type: functional; procedure, shortened: as §2
[17] = Cell cycle arrest in human Ramos cells assessed as accumulation at S phase at 5 uM measured after 48 hrs by propidium iodide based flow cytometry (reference value: 55.07 %); type: functional; procedure, shortened: as §2
[18] = Cell cycle arrest in human Ramos cells assessed as accumulation at G2/M phase at 5 uM measured after 48 hrs by propidium iodide based flow cytometry (reference value: 4.98 %); type: functional; procedure, shortened: as §2
[19] = system: Ramos; experiment: Induction of apoptosis in human Ramos cells assessed as early apoptotic cells at 1 uM measured after 48 hrs by Annexin V-FITC/propidium iodide based flow cytometry relative to control; type: functional; procedure, shortened: as §3
[20] = system: Ramos; experiment: Induction of apoptosis in human Ramos cells assessed as necrotic cells at 1 uM measured after 48 hrs by Annexin V-FITC/propidium iodide based flow cytometry (reference value: 0.2 %); type: functional; procedure, shortened: as §3
[21] = system: Ramos; experiment: Induction of apoptosis in human Ramos cells assessed as viable cells at 5 uM measured after 48 hrs by Annexin V-FITC/propidium iodide based flow cytometry relative to control; type: functional; settings: read-out: Activity; procedure, shortened: as §3
[22] = system: Ramos; experiment: Induction of apoptosis in human Ramos cells assessed as late apoptotic cells at 5 uM measured after 48 hrs by Annexin V-FITC/propidium iodide based flow cytometry relative to control; type: functional; procedure, shortened: as §3
[23] = system: Ramos; experiment: Induction of apoptosis in human Ramos cells assessed as early apoptotic cells at 5 uM measured after 48 hrs by Annexin V-FITC/propidium iodide based flow cytometry relative to control; type: functional; procedure, shortened: as §3
[24] = system: Ramos; experiment: Induction of apoptosis in human Ramos cells assessed as necrotic cells at 5 uM measured after 48 hrs by Annexin V-FITC/propidium iodide based flow cytometry (reference value: 0.2 %); type: functional; procedure, shortened: as §3

Structure (SMILES)	IC50 [1] [µM]	IC50 [2] [µM]	IC50 [3] [µM]	Activity [4] [%]	Activity [5] [%]	Activity [6] [%]	further results
C=CC(=O)Nc1cccc(Nc2nc(Nc3ccc(CP(=O)(OCC)OCC)cc3)ncc2F)c1	0.0321	9.36	34.9	–	–	–	–
C=CC(=O)Nc1cccc(Nc2nc(Nc3ccc(CP(=O)(OCC)N4CCOCC4)cc3)ncc2Cl)c1 (stereo not drawn)	0.112	27.4	7.71	–	–	–	–
C=CC(=O)N1CCC[C@@H](n2nc(-c3ccc(Oc4ccccc4)cc3)c3c(N)ncnc32)C1 [IBRUTINIB]	–	–	–	43.2	50.2	6.57	Activity [7]: 52%; Activity [8]: 37%; Activity [9]: 0.1%
C=CC(=O)Nc1cccc(Nc2nc(Nc3ccc(OCCOC)cc3)ncc2F)c1 [SPEBRUTINIB]	–	–	–	31	47.9	20.9	viability at 10 µM ([7]; Homo sapiens, Ramos, 48 h, read-out: Activity): 54.2%; Activity [10]: 20.4%; Activity [8]: 21.1%; Activity [9]: 4.3%
C=CC(=O)Nc1cccc(Nc2nc(Nc3ccc(OCCCP(=O)(OCC)N4CCOCC4)cc3)ncc2Cl)c1 (stereo not drawn)	0.00082	3.17	6.69	38	50.8	11.2	viability at 1 µM [11]: 50.9%; Activity [12]: 5.9%; Activity [13]: 36.9%; Activity [14]: 55.4%; Activity [15]: 7.68%; Activity [16]: 36.4%; Activity [17]: 54.3%; Activity [18]: 9.29%; Activity [19]: 27.7%; Activity [20]: 15.6%; viability at 5 µM [21]: 40.2%; Activity [22]: 7.5%; Activity [23]: 37.6%; Activity [24]: 14.7%
C=CC(=O)Nc1cccc(Nc2nc(Nc3ccc(OCCCP(=O)(OCC)OCC)cc3)ncc2F)c1	0.0216	11.5	16.4	–	–	–	–
C=CC(=O)Nc1cccc(Nc2nc(Nc3ccc(CP(=O)(OCC)OCC)cc3)ncc2Cl)c1	0.00123	11.7	13.5	–	–	–	–
C=CC(=O)Nc1cccc(Nc2nc(Nc3ccc(OCCCP(=O)(OCC)OCC)cc3)ncc2Cl)c1	0.0106	5.4	6.07	–	–	–	–
